From ChEMBL document CHEMBL1150817, “Annomolin and annocherimolin, new cytotoxic annonaceous acetogenins from Annona cherimolia seeds” (J Nat Prod, 2001)
Converted amounts (≈) assume the structure as drawn.

Key:
[1] = system: PC-3; assay: Cytotoxicity against human PC3 cells after 7 days by MTT assay; assay type: functional; settings: for EC50: Homo sapiens, PC-3, 168 h, read-out: ED50 (the source's name)
Procedure, shortened: (§1)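 Seven-day in vitro MTT assay run at the Purdue Cancer Center cell culture laboratory under standard protocols. Cell lines were A-549 lung carcinoma, MCF-7 breast carcinoma, HT-29 colon adenocarcinoma, A-498 kidney carcinoma, PC-3 prostate adenocarcinoma and MIA PaCa-2 pancreatic carcinoma. Adriamycin served as the positive control.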

[2] = system: MIA PaCa-2; assay: Cytotoxicity against human MIAPaCa2 cells after 7 days by MTT assay; assay type: functional; settings: for EC50: Homo sapiens, MIA PaCa-2, 168 h, read-out: ED50 (the source's name); procedure, shortened: as §1
[3] = system: A498; assay: Cytotoxicity against human A498 cells after 7 days by MTT assay; assay type: functional; settings: for EC50: Homo sapiens, A498, 168 h, read-out: ED50 (the source's name); procedure, shortened: as §1
[4] = Toxicity to Artemia salina; assay type: organism-based; settings: in vivo
Procedure, shortened: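 Brine shrimp lethality test (BST) on larvae, run routinely on extracts, fractions and isolated compounds during activity-directed fractionation.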

[5] = system: A549; assay: Cytotoxicity against human A549 cells after 7 days by MTT assay; assay type: functional; settings: A549, 168 h, read-out: ED50 (the source's name); procedure, shortened: as §1
[6] = system: MCF7; assay: Cytotoxicity against human MCF7 cells after 7 days by MTT assay; assay type: functional; procedure, shortened: as §1
[7] = system: HT-29; assay: Cytotoxicity against human HT-29 cells after 7 days by MTT assay; assay type: functional; procedure, shortened: as §1

Structure (SMILES) | EC50 [1] [µg/mL] | ED50 [2] [×10⁻⁵ ug/ml] | EC50 [3] [µg/mL] | LC50 [4] [ng/mL] | EC50 [5] [µg/mL] | ED50 [6] | ED50 [7] | ED50 [1] [×10⁻⁶ ug/ml] | EC50 [2] [µg/mL] | ED50 [3] [×10⁻⁴ ug/ml] | EC50 ([6]; Homo sapiens, MCF7, 168 h, read-out: ED50 (the source's name)) [µg/mL] | EC50 ([7]; Homo sapiens, HT-29, 168 h, read-out: ED50 (the source's name)) [µg/mL]
CCCCCCCCCCCC/C=C\CC[C@@H](O)[C@H]1CC[C@H]([C@H](O)CCCC(O)CCCC[C@@H](O)CC2=C[C@H](C)OC2=O)O1 (stereo not given in full) [ANNOCHERIMOLIN] | 1.02 (≈ 1.64 µM) | 1.2 | 0.153 (≈ 0.246 µM) | 5.8 (≈ 0.00931 µM) | 1.56 (≈ 2.5 µM) | 4.06 ×10⁻⁶ ug/ml | 2.49 ×10⁻⁶ ug/ml | – | – | – | – | –
CCCCCCCCCCCCCC[C@H](O)[C@@H]1CC[C@@H](CCCCC[C@@H](O)[C@H](O)CC[C@@H](O)CC2=C[C@H](C)OC2=O)O1 [ANNOMOLIN] | – | – | – | 9.4 (≈ 0.0157 µM) | 2.37 (≈ 3.97 µM) | 1.15 ×10⁻⁴ ug/ml | 8.92 ×10⁻⁵ ug/ml | 5.39 | 2.18 (≈ 3.65 µM) | 6.88 | – | –
COc1cccc2c1C(=O)c1c(O)c3c(c(O)c1C2=O)C[C@@](O)(C(=O)CO)C[C@@H]3O[C@H]1C[C@H](N)[C@H](O)[C@H](C)O1 [DOXORUBICIN] | 0.0502 (≈ 0.0924 µM) | – | 0.00226 (≈ 0.00416 µM) | – | 0.00113 (≈ 0.00208 µM) | – | – | – | 0.00262 (≈ 0.00482 µM) | – | 0.0182 (≈ 0.0335 µM) | 0.0128 (≈ 0.0235 µM)
